Several values for one entry are separate records, joined by “and”; a condition that tells them apart may be missing. Equal values may be shown once. One block for each compound: values may come before it.
Columns and labels:
[1] = biological target: murine Sn (Mus musculus, UniProt Q62230); conditions: inhibition of mSn-Fc chimera binding to natural-ligand beads; triplicate, ± SD
In short: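 Magnetic beads coated with Neu5Acα2-3Galβ1-4GlcNAc were bound by murine sialoadhesin-Fc chimera in the presence of serial dilutions of competitor (9-N-acyl sialoside analogs). Displacement of bead-bound chimera was read by flow cytometry, and IC50 was taken as the concentration needed to displace the bound chimera. Titrations were run in triplicate, with SD from three independent measurements.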

[2] = system: Sn; conditions: natural ligand in a comparable assay; cited from earlier work
[3] = system: CD22 (Siglec-2) on B cells; conditions: ligand targeting chemotherapeutic loaded liposomes; cited from earlier work
[4] = system: Sn; conditions: liposomes decorated with the ligand; cited from earlier work
[5] = system: Sn expressing cells; conditions: liposomes decorated with the ligand; cited from earlier work

Sequence of murine Sn (Q62230 20-136 limits assumed): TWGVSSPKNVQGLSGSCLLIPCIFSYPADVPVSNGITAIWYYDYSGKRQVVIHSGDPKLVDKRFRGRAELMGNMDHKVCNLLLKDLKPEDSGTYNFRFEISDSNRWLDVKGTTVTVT

- IC50 [1]: 0.38 ± 0.04 µM
Compound: CC(=O)NC1C(O)OC(CO)C(OC2OC(CO)C(O)C(OC3(C(=O)O)CC(O)C(NC(C)=O)C(C(O)C(O)CNC(=O)c4cc5c(s4)-c4ccccc4OC5)O3)C2O)C1O (stereo not drawn) [Compound 2, 9-N-(4H-thieno[3,2-c]chromene-2-carbamoyl)-Neu5Acα 2-3Galβ1-4GlcNAc]

Compound: Neu5Acα2-3Galβ1-4GlcNAc
- IC50 [2]: 1300 µM

Compound: 9-N-biphenylcarbamoyl-Neu5Acα2-6Galβ1-4GlcNAc [6′-^BPCNeu5Ac]
- survival in murine model of human B cell lymphoma [3]: prolong life

- IC50 [1]: 4.8 µM and 4.82 µM
Compound: CC(=O)NC1C(O)OC(CO)C(OC2OC(CO)C(O)C(OC3(C(=O)O)CC(O)C(NC(C)=O)C(C(O)C(O)CNC(=O)c4ccc(-c5ccccc5)cc4)O3)C2O)C1O (stereo not drawn) [Compound 1, 9-N-biphenylcarbamoyl-Neu5Acα2-3Galβ1-4GlcNAc]
- selectivity for in vivo targeting [4]: not sufficiently selective
- targeting of Sn expressing cells in vitro [5]: capable of targeting Sn expressing cells in vitro

From article PMC3462166 (Journal of the American Chemical Society, 2012)
